Test results: PMC6092622 (The EMBO Journal, 2018)
Read-outs that look alike come from different tables or passages of the source.

What was measured:
IKK and SOD1/IKK mice = assay type: in vivo, mouse
In short: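 Transgene expression was active in the sustained cohort (DOX withdrawn at P20–25). Mice of all four genotypes got a Porcupine inhibitor by daily oral gavage at 10 mg/kg for 12 days, from P25 (sacrificed at P38) or from P90 (to P102). It was suspended in PBS + 5% Tween-80 + 5% PEG-400; vehicle controls were included. Spinal cord sections were immunostained; Ki-67 and CD45 required citrate antigen retrieval. Cell densities are per area unit.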

human CB2 [1] = molecular target: T1, human CB2 (Homo sapiens, UniProt P34972); test: cAMP assay in CHO cells stably expressing human CB2; assay type: cell-based; conditions: in words
T1 sequence (P34972 whole entry): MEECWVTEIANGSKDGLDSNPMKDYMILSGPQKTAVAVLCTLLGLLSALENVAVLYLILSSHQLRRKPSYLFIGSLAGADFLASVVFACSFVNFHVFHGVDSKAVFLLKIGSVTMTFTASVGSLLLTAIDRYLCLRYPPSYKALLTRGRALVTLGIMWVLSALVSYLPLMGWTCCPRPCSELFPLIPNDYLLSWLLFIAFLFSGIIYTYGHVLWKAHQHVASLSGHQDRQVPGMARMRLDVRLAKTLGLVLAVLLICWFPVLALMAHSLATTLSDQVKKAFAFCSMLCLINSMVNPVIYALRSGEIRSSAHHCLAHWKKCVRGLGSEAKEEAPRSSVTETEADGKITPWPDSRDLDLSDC
In short: (§1)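 cAMP assays were run in CHO cells stably expressing human CB2 or mouse CB2. Efficacy is expressed as % of the response to 1 μM CP55940.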

SOD1 (G93A) mice = test: CB2 ligands given i.p. to SOD1; assay type: in vivo, mouse; conditions: for fraction of LC3A bright MN: P25 to P35, vehicle 23.4 ± 7.7; for misfolded SOD1: high-burden MN fraction: P25 to P35, vehicle 25.4 ± 5.5%; for %IBA1+ area (microglial expansion): P25 to P35, SOD1-veh 9.7 ± 0.4%
In short: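 Male SOD1(G93A) mice got daily i.p. CB2 agonists (10 mg/kg) or inverse agonist (30 mg/kg) as a microsuspension in 1% Tween-80/0.9% NaCl with 0.2% parabens, or vehicle. Spinal cords were perfusion-fixed and cut into 40 μm free-floating sections. CD4 was stained after citrate-heat antigen retrieval. IBA1 was scored as the thresholded area fraction of ventral-horn ROIs. High-burden MN cutoff: 75th percentile of vehicle-treated SOD1. Used 8–10 sections/mouse, ≥4 mice/group.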

human CB2 [2] = molecular target: T1, human CB2; assay type: binding; conditions: CB2 versus CB1, as stated in text
In short: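 Competition binding used [3H]-CP55940 radioligand on membranes from cells expressing human CB2 or human CB1, so that selectivity could be compared. Each compound was tested at 10 concentrations in triplicate. Ki values were calculated from a single experiment.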

mouse CB2 = mouse CB2 (Mus musculus, UniProt P47936); test: cAMP assay in CHO cells stably expressing mouse CB2; assay type: cell-based; conditions: in words
Chain of mouse CB2 (P47936 whole entry): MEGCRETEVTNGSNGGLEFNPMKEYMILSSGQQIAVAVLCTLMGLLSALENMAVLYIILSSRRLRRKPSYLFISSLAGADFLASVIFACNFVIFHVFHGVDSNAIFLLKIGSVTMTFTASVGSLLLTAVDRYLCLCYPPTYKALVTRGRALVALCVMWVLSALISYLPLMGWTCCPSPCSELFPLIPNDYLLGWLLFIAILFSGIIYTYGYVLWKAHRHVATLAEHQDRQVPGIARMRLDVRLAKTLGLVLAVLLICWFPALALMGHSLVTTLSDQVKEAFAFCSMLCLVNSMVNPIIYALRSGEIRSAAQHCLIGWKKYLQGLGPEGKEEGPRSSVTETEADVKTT
In short: as §1

WT mice = test: CB2 agonists given to WT mice, IBA1 immunostaining; assay type: in vivo, mouse; conditions: IBA1 staining
[3] = 30 mg/kg once daily i.p., P25 to P35
[4] = 10 mg/kg once daily i.p., P25 to P35

| Structure (SMILES) | functional activity in cAMP assay, human CB2 (human CB2 [1]) | binding selectivity against CB1 (human CB2 [2]) | functional activity in cAMP assay, mouse CB2 (mouse CB2) | infiltration of CD4+ lymphocytes in spinal cord (SOD1 (G93A) mice; [4]) | %IBA1+ area (microglial expansion) (SOD1 (G93A) mice; 10 mg/kg once daily i.p.) | fraction of LC3A bright MN (SOD1 (G93A) mice; 10 mg/kg once daily i.p.) | misfolded SOD1: high-burden MN fraction (SOD1 (G93A) mice; 10 mg/kg once daily i.p.) | effect on microglial size in WT animals (WT mice) | also measured |
| --- | --- | --- | --- | --- | --- | --- | --- | --- | --- |
| Cc1cc(-c2ccc(CC(=O)Nc3ccc(-c4cccnc4)cc3)cc2)ccn1 [Compound C59] | – | – | – | – | – | – | – | – | WNT5a immunoreactivity (IKK and SOD1/IKK mice; 10 mg/kg daily oral gavage for 12 days from P25, sacrifice at P38): < 10 % of vehicle‐treated (Veh) SOD1/IKK; decrease in misfolded SOD1 and LC3A levels in SOD1/IKK versus SOD1 littermates (IKK and SOD1/IKK mice; 10 mg/kg daily oral, P25-P38): completely reverted; number of CD45+ cells (IKK and SOD1/IKK mice; IKK and SOD1/IKK mice, late phase P90 to P102): significantly decreased; number of CD11b+KI-67+ cells (IKK and SOD1/IKK mice; IKK mice, 10 mg/kg daily oral, P25-P38, IKK-Veh 11.0 ± 3.0): 5.4 ± 0.2 cells per 10^4 μm^2; overall IBA1+ area (IKK and SOD1/IKK mice; IKK mice, 10 mg/kg daily oral, P25-P38, IKK-Veh 52.1 ± 6.5): 30.5 ± 4.6%; microglial density (number of IBA1+ cells) (IKK and SOD1/IKK mice; IKK mice, 10 mg/kg daily oral, P25-P38, vehicle 30.4 ± 1.8): 18.2 ± 1.7 cells/10^4 μm^2; number of IBA1+ cells at P102 (IKK and SOD1/IKK mice; IKK mice, late phase P90 to P102, IKK-Veh 16.5 ± 0.7): 7.8 ± 0.3; number of CD11b+KI-67+ cells (IKK and SOD1/IKK mice; SOD1/IKK mice, 10 mg/kg daily oral, P25-P38, SOD1/IKK-Veh 18.0 ± 2.0): 5.0 ± 1.3 cells per 10^4 μm^2; overall IBA1+ area (IKK and SOD1/IKK mice; SOD1/IKK mice, 10 mg/kg daily oral, P25-P38, SOD1/IKK-Veh 53.6 ± 3.9): 39.2 ± 4.9%; microglial density (number of IBA1+ cells) (IKK and SOD1/IKK mice; SOD1/IKK mice, 10 mg/kg daily oral, P25-P38, vehicle 36.2 ± 6.1): 20.2 ± 4.0 cells/10^4 μm^2; number of IBA1+ cells at P102 (IKK and SOD1/IKK mice; SOD1/IKK mice, late phase P90 to P102, SOD1/IKK-Veh 15.8 ± 0.2): 9.41 ± 0.35; number of CD45+ cells (IKK and SOD1/IKK mice; early administration, 10 mg/kg daily oral, P25-P38): strongly decreased |
| CNC(=O)[C@@H](NC(=O)c1cc(OCC2(C)COC2)c(C2CC2)cn1)C(C)(C)C [RO6851228, 5-Cyclopropyl-N-[(1S)-2,2-dimethyl-1-(methylcarbamoyl)propyl]-4-[(3-methyloxetan-3-yl)methoxy]pyridine-2-carboxamide] | inverse agonist activity | – | – | – | – | – | – | – | infiltration of CD4+ lymphocytes in spinal cord (SOD1 (G93A) mice; [3]): did not affect lymphocyte infiltration; microglial morphology (SOD1 (G93A) mice; [3]): expansion of the size and of the complexity of microglial processes; fraction of LC3A bright MN (SOD1 (G93A) mice; 30 mg/kg once daily i.p.): 11.4 ± 13.9%; misfolded SOD1: high-burden MN fraction (SOD1 (G93A) mice; 30 mg/kg once daily i.p.): 10.2 ± 5.1% |
| Cc1nonc1Cn1nnc2c(N3CC[C@H](O)C3)nc(C(C)(C)C)nc21 [RO6866945, (3S)-1-[5-tert-Butyl-3-[(4-methyl-1,2,5-oxadiazol-3-yl)methyl]triazolo[4,5-d]pyrimidin-7-yl]pyrrolidin-3-ol] | full agonists | 939 fold | full agonists | did not affect lymphocyte infiltration | 4.9 ± 0.2% | 70.8 ± 11.2% | 42.3 ± 8.7% | did not affect microglial size | – |
| Cc1nc([C@@](C)(CC2CC2)NC(=O)c2cc(OCC(F)(F)F)c(C3CC3)cn2)no1 [RO6871085, 5-Cyclopropyl-N-[(1R)-2-cyclopropyl-1-methyl-1-(5-methyl-1,2,4-oxadiazol-3-yl)ethyl]-4-(2,2,2-trifluoroethoxy)pyridine-2-carboxamide] | full agonists | 44 fold | full agonists | increased the number of CD4^+ cells | 5.2 ± 0.3% | 45.4 ± 5.6% | 69.1 ± 9.5% | – | – |
| NC(=O)[C@@H]1CC(F)(F)CN1C(=O)c1ccc(N2CC(F)(F)C2)c(OCC2CC2)n1 [RO6895896, (2S)-1-[6-(Cyclopropylmethoxy)-5-(3,3-difluoroazetidin-1-yl)pyridine-2-carbonyl]-4,4-difluoro-pyrrolidine-2-carboxamide] | full agonists | – | full agonists | did not affect lymphocyte infiltration | 6.0 ± 0.2% | 73.4 ± 12.4% | 72.4 ± 11.3% | did not affect microglial size | – |
